Compound activity as filed in PubChem BioAssay.
Hits are enriched below; roughly 7.6% of the tested compounds scored in any of these assays.
M1 antagonist: blocks the rat M1 muscarinic receptor response to acetylcholine | 64,000 tested, 3.4% active | CHO-M1 cells, Fluo-4 calcium, ACh EC80 antagonist mode; hits give low values | P08482 | B-score at 10 µM;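 active = calcium fluorescence response, raw or row-and-column corrected B-score, differing from the plate sample mean either way at a set confidence level, mostly lower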
M1 ag: M1 muscarinic receptor agonism; CHO-M1 cells, Fluo-4 calcium fluorescence, agonist mode; hits give high values; B-score at 10 µM; 64,000 tested, 3% active;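 active = fluorescence rise, raw or as B-score row- and column-corrected plate score, outside the 99.7% band of its plate's samples, either direction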
hDAT+cocaine: modulates human dopamine transporter uptake under cocaine | Q01959 | LLC-PK1 hDAT cells, [14C]-dopamine uptake with cocaine IC80; actives deviate in either direction | B-score at 10 µM | 110,000 tested, 1.3% active | AID 449768;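 active = Z score or B-score, a plate-position-corrected score, falls beyond the plate's 99.7% confidence bounds, in either direction; inactive = both scores lie inside the 99.7% bounds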;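 also: scored against the spread of the other compound wells on the same plate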
Target sequence (Q01959 whole entry, looked up): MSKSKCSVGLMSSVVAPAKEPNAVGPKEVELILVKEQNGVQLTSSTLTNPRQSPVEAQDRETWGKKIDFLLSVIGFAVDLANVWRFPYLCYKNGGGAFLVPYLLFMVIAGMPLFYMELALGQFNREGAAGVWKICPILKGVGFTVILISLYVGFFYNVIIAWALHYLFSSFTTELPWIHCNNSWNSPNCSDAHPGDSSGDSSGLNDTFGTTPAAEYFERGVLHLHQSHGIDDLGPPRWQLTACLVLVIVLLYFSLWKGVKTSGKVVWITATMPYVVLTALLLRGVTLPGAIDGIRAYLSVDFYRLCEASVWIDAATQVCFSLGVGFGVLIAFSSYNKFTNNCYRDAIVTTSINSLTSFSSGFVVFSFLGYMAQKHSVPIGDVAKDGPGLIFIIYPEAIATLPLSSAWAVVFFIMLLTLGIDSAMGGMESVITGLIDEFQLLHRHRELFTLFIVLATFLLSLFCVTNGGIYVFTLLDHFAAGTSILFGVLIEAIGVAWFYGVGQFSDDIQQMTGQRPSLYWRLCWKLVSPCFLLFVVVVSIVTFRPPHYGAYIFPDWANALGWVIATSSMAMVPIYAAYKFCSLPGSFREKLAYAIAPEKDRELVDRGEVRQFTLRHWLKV
D1 allo mod: D1 dopamine receptor (human) allosteric modulation; B-score at 10 µM; HEK293 D1, CRE-luciferase, dopamine EC30 potentiation; actives deviate in either direction; AID 641; P21728; 58,000 tested, 5.9% active;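 active = luminescence count or its row- and column-corrected plate score outside the 99.7% band of the plate's sample wells, on either side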
Jurkat viability: cytotoxicity toward Jurkat cells; AID 463; Jurkat E6.1 viability, ATP luminescence, 48 h; 56,000 tested, 1.2% active; inhibition, % at 4 µM;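 active = inhibition above the mean inhibition of all tested compounds plus 3 SD, cut at about 28% in these data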
HEK293 NFkB inh: inhibitors of the PMA/ionomycin-induced NF-kB reporter in HEK293 cells | HEK-293 NF-kB luciferase reporter, luminescence | inhibition, % at 3 µM | 62,000 tested, 0.21% active;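 active = inhibition above the mean of all tested compounds plus 3 SD, cut at about 40% in these data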;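 also: 0% = stimulated DMSO wells and 100% = 10 µM reference inhibitor 5653914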
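System: NF-kB luciferase reporter HEK-293 cells | Replication: Single test | Control set: DMSO vs reference inhibitor | Evaluation: % inhibition | Schedule: 1 h pretreatment, 16 h stimulation, 37 °C | Probe or stimulus: PMA with ionomycin | Compound dosing: One dose, 3 µM | Detection: Luciferase luminescence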
D1 mod confirm: D1 receptor (human) allosteric modulation, confirmed. 2,200 tested, 88% active. luminescence at 10 µM. AID 642. HEK293 D1 CRE-luciferase, dopamine EC30 potentiation; hits give high values. shares compounds with D1 allo mod;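 active = luminescence in either of two replicates above the same-plate mean plus 3 SD of the low-dose dopamine control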
D1 ag no DA: secondary test of D1 modulators: activity without dopamine; HEK293 D1 CRE-luciferase, luminescence, no dopamine; hits give high values; AID 646; luminescence at 10 µM; shares compounds with D1 allo mod; 1,900 tested, 0.8% active; in the data active = luminescence above about 3900
Isoprot counter: alters isoproterenol CRE-luciferase response in HEK293 cells; shares compounds with D1 allo mod; HEK293 D1 CRE-luciferase, isoproterenol EC30 counter-screen; calls only at 10 µM; 2,200 tested, 63% active;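 active = luminescence in either replicate above plate mean of wells with a partly effective reference agonist dose plus 3 SD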;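 also: isoproterenol raises cAMP through native beta-adrenoceptor Gs so signal bypasses D1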
The depositor's hits bear a star.

How did CCOC(=O)c1cc2c(=O)n3ccccc3nc2n(Cc2ccc(Cl)cc2)c1=N do in these assays?
M1 antagonist: -0.73; M1 ag: 0.64; D1 allo mod: 0.29; Jurkat viability: 4; HEK293 NFkB inh: 15

Results for Cn1c(=O)c2c(nc(SCCCC#N)n2Cc2ccccc2F)n(C)c1=O ?
M1 antagonist: -0.29; M1 ag: 0.15; hDAT+cocaine: 0.049; D1 allo mod: 5.2*; Jurkat viability: 5; HEK293 NFkB inh: 12; D1 mod confirm: 15976*; D1 ag no DA: 1696; Isoprot counter: inactive

How did COc1ccc(OC)c(NC(=O)C23CC4CC(C2)CC(n2cnc(Br)n2)(C4)C3)c1 do in these assays?
hDAT+cocaine: 1.9

What do the screens show for `COc1ccc(-c2noc(CCCOc3ccc(Cl)cc3Cl)n2)cc1`?
hDAT+cocaine: -0.21

Results for CCNc1nc(C)c2cc(Br)c(=O)n(CC)c2n1 ?
M1 antagonist: -0.46; M1 ag: 1.8; hDAT+cocaine: -0.69; D1 allo mod: 15*; Jurkat viability: 6; HEK293 NFkB inh: 32; D1 mod confirm: 24012*; D1 ag no DA: 1832; Isoprot counter: active

What do the screens show for `CCOC(=O)C1CCCN(S(=O)(=O)c2cc(Br)cc3c2N(C(=O)C2CC2)CC3)C1` (stereo not drawn)?
M1 antagonist: -0.25; M1 ag: 0.033; hDAT+cocaine: 0.52; D1 allo mod: 1.1; HEK293 NFkB inh: 19

How did Cc1ccc(OCCN2C(=O)OC(C)(C)C2(C)O)cc1 (stereo not drawn) do in these assays?
M1 antagonist: -0.13; M1 ag: -0.089; hDAT+cocaine: -0.21; D1 allo mod: 5.5*; Jurkat viability: 0; HEK293 NFkB inh: -18; D1 mod confirm: 7404*; D1 ag no DA: 1572; Isoprot counter: inactive

How did CCOc1ccccc1-c1nc(C(N)=O)c2[nH]c(=O)n(-c3ccc(F)cc3)c2n1 do in these assays?
M1 antagonist: 0.33; M1 ag: -0.3; hDAT+cocaine: -0.36; D1 allo mod: 0.98; Jurkat viability: -7; HEK293 NFkB inh: 16

How did CCN(CCCNC(=O)CCc1nc(-c2ccc(C)cc2)no1)c1cccc(C)c1 do in these assays?
M1 antagonist: -0.55; M1 ag: -0.018; hDAT+cocaine: 0.068; D1 allo mod: -0.39; Jurkat viability: 1; HEK293 NFkB inh: 6

Results for CSc1c(C#N)c(N)c(C#N)c2c1COC(C)(C)C2 ?
M1 antagonist: 0.32; M1 ag: -0.56; hDAT+cocaine: 0.0023; D1 allo mod: 25*; Jurkat viability: 0; HEK293 NFkB inh: 21; D1 mod confirm: 28108*; D1 ag no DA: 1616; Isoprot counter: active

Results for COc1ccc(C(=O)COC(=O)c2ccc(NC(C)=O)cc2)cc1[N+](=O)[O-] ?
hDAT+cocaine: 0.32

How did CCOC(=O)c1ccccc1NC(=O)c1cccs1 do in these assays?
M1 antagonist: 0.16; M1 ag: 0.62; hDAT+cocaine: -0.24; D1 allo mod: 7.2*; Jurkat viability: -3; HEK293 NFkB inh: 10; D1 mod confirm: 8864*; D1 ag no DA: 1480; Isoprot counter: active

What do the screens show for `CCOC(=O)c1cc(CN2CCOCC2)oc1-c1ccccc1`?
M1 antagonist: -0.29; M1 ag: 0.29; hDAT+cocaine: -0.1; D1 allo mod: 4*; Jurkat viability: -2; HEK293 NFkB inh: 20; D1 mod confirm: 12300*; D1 ag no DA: 1700; Isoprot counter: active

How did COCCn1c(C)cc(C(=O)CSc2n[nH]c(N)n2)c1C do in these assays?
M1 antagonist: 0.69; M1 ag: -0.64; hDAT+cocaine: 0.5; Jurkat viability: -6; HEK293 NFkB inh: 9

What do the screens show for `N#Cc1c(-c2cccs2)cc(-c2ccccn2)nc1N`?
hDAT+cocaine: 0.11; D1 allo mod: 5.6*; Jurkat viability: 2; HEK293 NFkB inh: 7; D1 mod confirm: 10756*; D1 ag no DA: 1560; Isoprot counter: active

How did Cc1cc(SCC(=O)N2CCC(c3noc4ccc(F)cc34)CC2)nc2ccccc12 do in these assays?
M1 antagonist: -0.69; M1 ag: -0.44; hDAT+cocaine: 2; D1 allo mod: 3.7*; Jurkat viability: 3; HEK293 NFkB inh: 20; D1 mod confirm: 6804*; D1 ag no DA: 1500; Isoprot counter: inactive

How did CCCS(=O)(=O)c1c(S(=O)(=O)CCC)c2ccccn2c1C(=O)OC do in these assays?
hDAT+cocaine: -0.42; D1 allo mod: 1.7

What do the screens show for `COC(=O)c1ccc(OCCn2cnc3ccccc3c2=O)cc1`?
M1 antagonist: -1.1; M1 ag: -0.092; hDAT+cocaine: -0.28; D1 allo mod: 5.2*; Jurkat viability: 4; HEK293 NFkB inh: -3; D1 mod confirm: 9464*; D1 ag no DA: 2040; Isoprot counter: inactive

What do the screens show for `N#Cc1nc(-c2cccs2)oc1NCc1ccco1`?
M1 antagonist: 0.29; M1 ag: -0.54; hDAT+cocaine: 0.22; D1 allo mod: 9.2*; Jurkat viability: -3; HEK293 NFkB inh: 9; D1 mod confirm: 14284*; Isoprot counter: active

What do the screens show for `Cc1cc(-c2ccco2)n(-c2ccccc2)n1`?
M1 antagonist: -0.48; M1 ag: -1.8; hDAT+cocaine: -0.84; D1 allo mod: 5.9*; Jurkat viability: -2; HEK293 NFkB inh: 8; D1 mod confirm: 13928*; D1 ag no DA: 1688; Isoprot counter: active

What do the screens show for `O=S(=O)(c1ccccc1)c1nc(-c2ccco2)oc1N1CCCCCC1`?
M1 antagonist: -0.38; M1 ag: 0.97; hDAT+cocaine: -0.068; D1 allo mod: 6.6*; Jurkat viability: 2; HEK293 NFkB inh: 19; D1 mod confirm: 10268*; D1 ag no DA: 1700; Isoprot counter: inactive

How did Cc1ccc(-c2ccnc(=S)[nH]2)cc1 do in these assays?
hDAT+cocaine: 0.25

Results for CCCCCCCCn1c(N2CCN(c3cccc(Cl)c3)CC2)nc2c1c(=O)[nH]c(=O)n2C ?
hDAT+cocaine: 1.2
